Data on five compounds can be found in article PMC10839685 (iScience, 2024).

In data set [1] the test system is human imidazoline receptors (I1, I2). Particulars: cited from earlier work.
For another data set, the system named is AgDI from E. faecalis. The note with it: substrate, cited from earlier work.
For data set [2], the target named is T1, E. coli agmatinase (EcAGM) (Escherichia coli, UniProt P60651).
T1 sequence (P60651 1-306): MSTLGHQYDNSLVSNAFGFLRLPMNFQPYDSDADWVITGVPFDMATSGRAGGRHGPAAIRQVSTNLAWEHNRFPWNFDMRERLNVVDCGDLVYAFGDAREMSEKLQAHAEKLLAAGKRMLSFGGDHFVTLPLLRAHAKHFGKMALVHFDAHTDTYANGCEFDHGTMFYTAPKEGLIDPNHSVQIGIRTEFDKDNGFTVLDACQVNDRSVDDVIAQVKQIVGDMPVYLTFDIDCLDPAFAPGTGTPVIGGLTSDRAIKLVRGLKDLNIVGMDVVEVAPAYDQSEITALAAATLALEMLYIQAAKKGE
Nature of the data set: E. coli agmatinase. The data set is classed as biochemical. The note with it: for pKi: Ki, EcAGM, competitive inhibition, pH 7.5, 100 mM HEPES, 2 mM MnCl2, substrate agmatine.

For data set [3], the system named is E. faecalis agmatine deiminase (AgDI). The data set can be described thus: Agmatine deiminase activity, GDH coupled enzyme assay. The class given is biochemical, Enterococcus faecalis. Particulars: pH 7.5. The method in brief:
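His-tagged, codon-optimized E. faecalis AgDI was expressed in E. coli (LB without added metal, 1 mM IPTG, 16°C, 20 h) and purified by Ni-affinity chromatography. Agmatine-initiated ammonia release was coupled to GDH (2.5 U/mL) with 5 mM 2-oxoglutarate, 0.3 mM NADH and 0.8 mM ADP in HEPES-NaOH pH 7.5. Initial rates came from continuous A340 (ε 6220 M⁻¹cm⁻¹, 0.56 cm path).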

A further data set concerns type 2 diabetes patients. The note with it: cited from earlier work.
Data set [4] deals with C. butyricum agmatinase (CbAGM) (Clostridium butyricum, UniProt C4IHF6). The class given is biochemical. The note with it: 5000 µM.
Chain of C. butyricum agmatinase (CbAGM) (C4IHF6 1-283): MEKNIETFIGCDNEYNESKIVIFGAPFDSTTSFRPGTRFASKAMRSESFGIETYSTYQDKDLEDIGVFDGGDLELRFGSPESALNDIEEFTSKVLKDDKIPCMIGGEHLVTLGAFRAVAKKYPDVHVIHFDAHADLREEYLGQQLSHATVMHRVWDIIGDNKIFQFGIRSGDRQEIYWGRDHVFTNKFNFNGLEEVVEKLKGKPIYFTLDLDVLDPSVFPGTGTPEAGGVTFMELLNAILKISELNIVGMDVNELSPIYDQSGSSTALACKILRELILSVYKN
The target in data set [5] is serine hydroxymethyltransferase 2. The note with it: read-out: Ki, serine hydroxymethyltransferase 2; mixed inhibition; cited from earlier work.
The conditions of data set [6]: cited from earlier work.
The target in a further data set is human PEN2 protein. The note with it: cited from earlier work.
Data set [7] has as its system EcAGM, CbAGM, GpuA, AGMAT, ARG1 and ARG2. Nature of the data set: HPLC analysis for metformin transformation by purified enzymes. The data set is classed as in vitro ADME. The note with it: 1 mM metformin, 10 μg purified enzyme, 20 mM CHES pH 9, overnight. The method in brief: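 His-tagged enzymes were expressed in E. coli BL21(DE3) and purified by Ni-affinity IMAC. ARG2 and AGMAT were mitochondrial-signal truncations (ARG2 Δ1-24/Δ331-354, AGMAT Δ1-35). Metformin was incubated with each enzyme, then analysed by reversed-phase C18 HPLC with an isocratic mobile phase of 75:25 (v/v) acetonitrile:10 mM potassium phosphate pH 6.6, which separates guanylurea from metformin.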

For data set [8] the following is noted: 1000–2000 mg daily; cited from earlier work.
A further data set relates to complex IV. The note with it: cited from earlier work.

pKi: −log10 of the molar value. “And” between values parts separate entries of the source, which are not always exact repeats. Identical values can stand only once. “Also recorded” adds a separate entry of the source.

Take `NCCCCN=C(N)N` [agmatine]: the “binding and agonism at human imidazoline receptors (I1, I2)” value in data set [1] is given as “micromolar range”. In addition, the Km (in general, the substrate concentration at which the rate is half of its maximum) with AgDI from E. faecalis (read-out: KM, AgDI from E. faecalis) is 35 µM. The “kcat, AgDI from E. faecalis” value in the data set on AgDI from E. faecalis was 840 s⁻¹.
On to `CCCCNC(=N)NC(=N)N` [buformin], for which the pKi (in general, the Ki on a negative log10 scale, so that one unit is a factor of ten) in [2] was 4.00.
In data set [2], `CC(C)=CCN=C(N)N` [galegine] had a pKi of 5.15. Also, in [3] (5 mM galegine), the “inhibition of agmatine deiminase (AgDI)” value is given as “not inhibited”.
Consider `CN(C)C(=N)N=C(N)N` [metformin], for which, in the data set with type 2 diabetes patients, the “effectiveness of intravenous administration in type 2 diabetes patients” value is listed as “little or no effectiveness”. In addition, the “predicted reduction in the maximum velocity of CbAGM-like enzymes” value in data set [4] was 27%. The “predicted reduction in the maximum velocity of EcAGM-like enzymes” value in [2] (5 mM metformin, 20 μM agmatine, steady state Michaelis-Menten model) is listed as 83%. For the same compound, the pKi in [2] is 2.96 and 3.00 and ~3.00; in data set [5] it was 1.89. Besides, the “inhibition of agmatine deiminase (AgDI)” value in data set [3] (50 mM metformin) is “not inhibited”; in data set [3] (50 mM metformin, listed as Metformin), “does not inhibit”. In addition, the “concentration of metformin in the human gut” value in [6] was 1000 to 10000 µM. The “binding constant, human PEN2 protein” value on human PEN2 protein is “micromolar range”. In addition, the “transformation of metformin by ureohydrolase homologs” value in data set [7] is listed as “No metabolism; also recorded: No transformation”. The “fraction excreted into wastewater” value in data set [8] is listed as more than 80%. Besides, in the data set on complex IV, the “inhibitory concentration, mitochondrial respiration proteins like complex IV” value is listed as “hundreds of micromolar”.
Regarding `[H]/N=C(/N)N/C(=N/[H])NCCc1ccccc1` [phenformin], the pKi in data set [2] is 3.22.
